Source: ChEMBL document CHEMBL2021777 (J Med Chem, 2012)
Active and inactive are the calls of the source.

Key:
[1] = target: Neuronal acetylcholine receptor; alpha3/beta2 (Rattus norvegicus, UniProt P04757+P12390); assay: Displacement of [3H] epibatidine from rat alpha3beta2 nAChR by beta scintillation counting; type: protein-complex assay
[2] = target: T1, Neuronal acetylcholine receptor; alpha4/beta2 (Homo sapiens, UniProt P17787+P43681); assay: Antagonist activity at human high sensitive and low sensitive alpha4beta2 nAChR expressed in SH-EP1 cells assessed as inhibition of carbamylcholine induced 86Rb+ ion efflux preincubated for 10 mins prior to carbamylcholine-induction measured after 5 mins by flip-plate technique relative to control; type: functional, cell-based
T1 sequence (P17787 whole entry): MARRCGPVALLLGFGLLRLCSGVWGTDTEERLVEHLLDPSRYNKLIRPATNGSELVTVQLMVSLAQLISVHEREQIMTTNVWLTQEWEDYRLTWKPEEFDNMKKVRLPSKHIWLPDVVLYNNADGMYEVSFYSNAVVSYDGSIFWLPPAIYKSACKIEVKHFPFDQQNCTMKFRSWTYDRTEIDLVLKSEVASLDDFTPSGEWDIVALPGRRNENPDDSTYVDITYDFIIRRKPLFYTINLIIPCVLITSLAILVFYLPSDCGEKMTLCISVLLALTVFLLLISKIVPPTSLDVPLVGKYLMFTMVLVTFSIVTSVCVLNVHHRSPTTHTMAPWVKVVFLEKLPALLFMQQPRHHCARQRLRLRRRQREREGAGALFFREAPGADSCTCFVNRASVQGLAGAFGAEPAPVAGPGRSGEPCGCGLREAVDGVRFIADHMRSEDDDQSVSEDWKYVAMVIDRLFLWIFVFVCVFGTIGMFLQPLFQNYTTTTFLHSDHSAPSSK
T1 sequence (P43681 whole entry): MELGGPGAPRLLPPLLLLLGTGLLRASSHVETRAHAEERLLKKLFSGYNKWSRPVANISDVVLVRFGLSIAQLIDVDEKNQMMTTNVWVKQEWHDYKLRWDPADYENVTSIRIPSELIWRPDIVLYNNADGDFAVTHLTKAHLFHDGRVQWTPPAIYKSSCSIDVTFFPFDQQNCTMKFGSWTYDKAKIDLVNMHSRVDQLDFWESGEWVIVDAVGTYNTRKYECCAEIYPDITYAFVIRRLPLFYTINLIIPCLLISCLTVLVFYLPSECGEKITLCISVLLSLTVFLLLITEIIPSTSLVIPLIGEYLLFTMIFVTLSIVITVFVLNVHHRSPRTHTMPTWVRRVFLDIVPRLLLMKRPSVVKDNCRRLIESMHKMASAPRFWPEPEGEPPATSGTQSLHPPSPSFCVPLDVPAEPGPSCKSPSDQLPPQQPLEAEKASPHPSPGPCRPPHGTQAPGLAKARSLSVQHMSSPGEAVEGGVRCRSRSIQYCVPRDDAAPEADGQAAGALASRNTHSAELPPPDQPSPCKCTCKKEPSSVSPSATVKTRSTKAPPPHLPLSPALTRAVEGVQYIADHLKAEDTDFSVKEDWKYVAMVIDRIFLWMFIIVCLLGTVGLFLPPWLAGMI
Method in brief: (§1)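 SH-EP1 human epithelial cells stably transfected with separate human α4 and β2 subunit cDNAs express a mixed population of high-sensitivity (2:3 α4:β2) and low-sensitivity (3:2) α4β2-nAChRs. Cells were kept at low passage (1−26 from frozen stocks). Function was read as 86Rb+ ion flux.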

[3] = target: T2, Neuronal acetylcholine receptor; alpha4/beta2 (Rattus norvegicus, UniProt P09483+P12390); assay: Displacement of [3H] epibatidine from rat alpha4beta2* nAChR in rat forebrain by beta scintillation counting
T2 sequence (P09483 whole entry): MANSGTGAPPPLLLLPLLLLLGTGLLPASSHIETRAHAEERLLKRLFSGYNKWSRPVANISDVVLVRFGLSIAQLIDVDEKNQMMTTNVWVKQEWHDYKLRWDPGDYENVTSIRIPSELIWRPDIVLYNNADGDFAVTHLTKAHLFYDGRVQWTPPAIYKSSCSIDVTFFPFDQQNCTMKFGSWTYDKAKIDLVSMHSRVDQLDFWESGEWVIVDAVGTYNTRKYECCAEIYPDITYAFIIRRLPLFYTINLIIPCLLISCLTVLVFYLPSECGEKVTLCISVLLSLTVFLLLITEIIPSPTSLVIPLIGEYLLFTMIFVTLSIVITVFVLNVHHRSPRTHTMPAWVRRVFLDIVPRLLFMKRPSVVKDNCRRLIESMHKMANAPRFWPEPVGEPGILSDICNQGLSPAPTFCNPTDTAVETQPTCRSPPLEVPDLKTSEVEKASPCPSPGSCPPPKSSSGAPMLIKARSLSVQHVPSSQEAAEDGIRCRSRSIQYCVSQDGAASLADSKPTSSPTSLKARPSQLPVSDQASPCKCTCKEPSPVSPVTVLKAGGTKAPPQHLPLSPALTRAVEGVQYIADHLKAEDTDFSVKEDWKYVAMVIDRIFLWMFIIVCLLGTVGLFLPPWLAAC
T2 sequence (P12390 whole entry): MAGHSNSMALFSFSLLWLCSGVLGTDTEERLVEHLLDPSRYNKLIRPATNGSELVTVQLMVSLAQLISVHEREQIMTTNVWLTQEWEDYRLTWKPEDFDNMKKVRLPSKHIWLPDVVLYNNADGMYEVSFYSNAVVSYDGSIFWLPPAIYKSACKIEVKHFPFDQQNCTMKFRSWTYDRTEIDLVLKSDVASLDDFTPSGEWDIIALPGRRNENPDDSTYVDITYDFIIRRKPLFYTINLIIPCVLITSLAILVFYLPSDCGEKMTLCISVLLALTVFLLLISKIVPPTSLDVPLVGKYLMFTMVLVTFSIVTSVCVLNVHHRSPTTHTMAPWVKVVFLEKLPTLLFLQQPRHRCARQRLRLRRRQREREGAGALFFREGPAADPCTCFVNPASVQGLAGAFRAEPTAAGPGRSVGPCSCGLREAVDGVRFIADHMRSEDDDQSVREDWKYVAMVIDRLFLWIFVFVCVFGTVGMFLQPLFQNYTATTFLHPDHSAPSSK

[4] = target: T1, Neuronal acetylcholine receptor; alpha4/beta2; assay: Partial agonist activity at human high sensitive alpha4beta2 nAChR expressed in SH-EP1 cells assessed as 86Rb+ ion efflux by flip-plate technique relative to sazetidine-A; type: functional, cell-based
Method in brief: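 86Rb+ ion flux in SH-EP1 cells stably transfected with separate human α4 and β2 subunit cDNAs, expressing a mixture of high- and low-sensitivity α4β2 nAChRs. Cells kept at low passage (1−26). Efficacy at the HS form extrapolated relative to a reference agonist defined as a 100% full agonist.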

[5] = target: T1, Neuronal acetylcholine receptor; alpha4/beta2; assay: Agonist activity at human alpha4beta2 nAChR expressed in SH-EP1 cells assessed as 86Rb+ ion efflux after 9.5 mins by flip-plate technique; type: functional, cell-based; method in brief: as §1
[6] = target: T3, Neuronal acetylcholine receptors; alpha-3/beta-4, alpha-5, beta-2 (Homo sapiens) (UniProt P17787+P30926+P32297+P30532); assay: Antagonist activity at alpha3beta4alpha5beta2 in human SH-SY5Y cells at 10 uM by 86Rb+ flux assay; type: functional, cell-based
T3 sequence (P17787 whole entry, looked up): as the sequence (P17787 whole entry) above
T3 sequence (P30532 whole entry, looked up): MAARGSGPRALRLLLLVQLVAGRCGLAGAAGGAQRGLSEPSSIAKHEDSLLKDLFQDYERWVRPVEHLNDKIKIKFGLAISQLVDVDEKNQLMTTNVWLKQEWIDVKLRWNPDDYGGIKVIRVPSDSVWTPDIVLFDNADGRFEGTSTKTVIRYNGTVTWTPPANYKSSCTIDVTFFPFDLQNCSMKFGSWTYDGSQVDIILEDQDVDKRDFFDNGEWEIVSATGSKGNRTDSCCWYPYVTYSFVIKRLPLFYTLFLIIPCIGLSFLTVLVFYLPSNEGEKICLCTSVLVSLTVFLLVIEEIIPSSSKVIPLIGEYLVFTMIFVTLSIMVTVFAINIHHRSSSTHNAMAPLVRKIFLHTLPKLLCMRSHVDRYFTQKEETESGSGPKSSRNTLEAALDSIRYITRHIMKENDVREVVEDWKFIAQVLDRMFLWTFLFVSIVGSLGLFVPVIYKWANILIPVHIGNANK
T3 sequence (P30926 whole entry, looked up): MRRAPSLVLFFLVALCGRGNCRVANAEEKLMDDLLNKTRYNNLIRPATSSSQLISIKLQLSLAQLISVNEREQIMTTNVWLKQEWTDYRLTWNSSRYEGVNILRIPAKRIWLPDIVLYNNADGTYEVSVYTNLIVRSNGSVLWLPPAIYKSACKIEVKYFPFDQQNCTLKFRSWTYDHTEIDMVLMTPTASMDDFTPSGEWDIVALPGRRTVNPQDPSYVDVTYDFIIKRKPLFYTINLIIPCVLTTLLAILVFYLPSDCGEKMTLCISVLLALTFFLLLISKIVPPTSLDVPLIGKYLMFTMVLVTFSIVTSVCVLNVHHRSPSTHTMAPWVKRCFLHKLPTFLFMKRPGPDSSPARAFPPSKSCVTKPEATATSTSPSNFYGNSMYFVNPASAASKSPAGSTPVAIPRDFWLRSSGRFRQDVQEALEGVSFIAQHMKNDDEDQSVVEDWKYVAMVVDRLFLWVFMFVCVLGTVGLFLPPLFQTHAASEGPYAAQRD
T3 sequence (P32297 whole entry, looked up): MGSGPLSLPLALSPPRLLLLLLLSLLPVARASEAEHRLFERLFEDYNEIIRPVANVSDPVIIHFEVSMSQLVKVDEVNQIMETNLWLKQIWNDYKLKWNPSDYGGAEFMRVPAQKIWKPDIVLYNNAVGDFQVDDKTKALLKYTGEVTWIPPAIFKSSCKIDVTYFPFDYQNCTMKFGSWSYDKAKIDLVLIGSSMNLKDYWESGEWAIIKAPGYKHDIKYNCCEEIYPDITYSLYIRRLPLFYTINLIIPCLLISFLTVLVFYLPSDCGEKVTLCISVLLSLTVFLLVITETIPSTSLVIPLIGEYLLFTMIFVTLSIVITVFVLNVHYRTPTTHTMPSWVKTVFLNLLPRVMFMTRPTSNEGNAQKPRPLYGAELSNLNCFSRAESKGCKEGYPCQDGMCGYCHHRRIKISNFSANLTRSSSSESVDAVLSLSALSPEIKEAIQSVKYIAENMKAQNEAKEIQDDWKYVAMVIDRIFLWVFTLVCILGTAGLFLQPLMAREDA
Method in brief: (§2)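 Human neuroblastoma SH-SY5Y cells endogenously express α3β4* nAChRs (α3, β4, probably α5, sometimes β2); their α7 receptors give no signal under these conditions. Cells were kept at low passage (1−26 from frozen stocks). Function was read as 86Rb+ efflux, with agonist and antagonist modes tested up to 10 μM.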

[7] = target: Neuronal acetylcholine receptor; alpha2/beta4 (Rattus norvegicus, UniProt P12389+P12392); assay: Displacement of [3H] epibatidine from rat alpha2beta4 nAChR by beta scintillation counting; type: protein-complex assay
[8] = species: Rattus norvegicus; assay: Selectivity ratio of Ki for rat alpha3beta4 to Ki for rat alpha4beta2
Method in brief: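 Ki values from [3H]epibatidine competition binding at heterologously expressed rat nAChR subtypes, using the PDSP protocol; selectivity taken as the α3β4/α4β2 Ki ratio.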

[9] = target: T1, Neuronal acetylcholine receptor; alpha4/beta2; assay: Antagonist activity at human alpha4beta2 nAChR expressed in SH-EP1 cells assessed as inhibition of carbamylcholine induced 86Rb+ ion efflux preincubated for 10 mins prior to carbamylcholine-induction measured after 5 mins by flip-plate technique; type: functional, cell-based; method in brief: as §1
[10] = target: Neuronal acetylcholine receptor; alpha4/beta4 (Rattus norvegicus, UniProt P09483+P12392); assay: Displacement of [3H] epibatidine from rat alpha4beta4 nAChR by beta scintillation counting; type: protein-complex assay
Sequence of Neuronal acetylcholine receptor; alpha4/beta4 (P09483 whole entry): as the sequence (P09483 whole entry) above
Sequence of Neuronal acetylcholine receptor; alpha4/beta4 (P12392 whole entry): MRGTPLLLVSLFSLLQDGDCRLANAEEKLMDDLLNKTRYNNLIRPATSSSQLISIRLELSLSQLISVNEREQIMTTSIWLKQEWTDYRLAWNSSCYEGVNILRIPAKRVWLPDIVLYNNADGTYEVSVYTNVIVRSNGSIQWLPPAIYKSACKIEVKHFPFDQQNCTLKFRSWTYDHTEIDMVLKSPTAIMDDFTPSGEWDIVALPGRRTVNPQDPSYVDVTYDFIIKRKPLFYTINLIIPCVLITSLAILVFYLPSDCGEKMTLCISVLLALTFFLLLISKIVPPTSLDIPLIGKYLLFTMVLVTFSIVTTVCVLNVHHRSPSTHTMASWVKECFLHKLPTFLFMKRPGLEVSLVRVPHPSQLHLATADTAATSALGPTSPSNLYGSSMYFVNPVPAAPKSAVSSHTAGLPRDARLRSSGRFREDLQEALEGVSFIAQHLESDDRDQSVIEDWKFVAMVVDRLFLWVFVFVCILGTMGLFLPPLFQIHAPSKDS

[11] = target: T3, Neuronal acetylcholine receptors; alpha-3/beta-4, alpha-5, beta-2 (Homo sapiens); assay: Agonist activity at alpha3beta4alpha5beta2 in human SH-SY5Y cells at 10 uM by 86Rb+ flux assay; type: functional, cell-based; method in brief: as §2
[12] = target: T2, Neuronal acetylcholine receptor; alpha4/beta2; assay: Displacement of [3H] epibatidine from rat alpha4beta2 nAChR by beta scintillation counting; type: protein-complex assay
[13] = target: Neuronal acetylcholine receptor; alpha2/beta2 (Rattus norvegicus, UniProt P12389+P12390); assay: Displacement of [3H] epibatidine from rat alpha2beta2 nAChR by beta scintillation counting; type: protein-complex assay
[14] = target: T4, Neuronal acetylcholine receptor; alpha3/beta4 (Rattus norvegicus, UniProt P04757+P12392); assay: Displacement of [3H] epibatidine from rat alpha3beta4 nAChR by beta scintillation counting; type: protein-complex assay
T4 sequence (P04757 whole entry): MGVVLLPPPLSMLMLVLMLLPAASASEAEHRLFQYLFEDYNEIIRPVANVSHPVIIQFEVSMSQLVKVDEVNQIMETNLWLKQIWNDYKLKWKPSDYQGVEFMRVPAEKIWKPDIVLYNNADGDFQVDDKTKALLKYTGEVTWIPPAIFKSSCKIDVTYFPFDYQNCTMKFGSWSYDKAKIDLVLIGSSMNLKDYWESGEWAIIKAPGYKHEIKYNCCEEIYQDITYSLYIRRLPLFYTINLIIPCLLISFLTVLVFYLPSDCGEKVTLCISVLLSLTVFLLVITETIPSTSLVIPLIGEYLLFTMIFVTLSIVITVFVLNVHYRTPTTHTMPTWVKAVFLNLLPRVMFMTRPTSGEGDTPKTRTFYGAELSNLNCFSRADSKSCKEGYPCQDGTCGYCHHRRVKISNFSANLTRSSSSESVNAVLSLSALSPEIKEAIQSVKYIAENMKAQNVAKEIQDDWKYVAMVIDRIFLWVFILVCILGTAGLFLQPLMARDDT
T4 sequence (P12392 whole entry): as the sequence (P12392 whole entry) above

[15] = target: T5, Acetylcholine receptor; alpha1/beta1/delta/gamma (Homo sapiens) (UniProt P02708+P07510+P11230+Q07001); assay: Agonist activity at human alpha1beta1gammadelta nAChR expressed in TE671/RD cells at 10 uM by 86Rb+ flux assay; type: functional, cell-based
Method in brief: (§3)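 Human clonal TE671/RD cells endogenously express muscle-type α1*-nAChRs (α1, β1, γ, δ). Cells were kept at low passage (1−26 from frozen stocks). Function was read as 86Rb+ efflux, with agonist and antagonist modes tested up to 10 μM.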

[16] = target: T5, Acetylcholine receptor; alpha1/beta1/delta/gamma (Homo sapiens); assay: Antagonist activity at human alpha1beta1gammadelta nAChR expressed in TE671/RD cells at 10 uM by 86Rb+ flux assay; type: functional, cell-based; method in brief: as §3
[17] = target: T1, Neuronal acetylcholine receptor; alpha4/beta2; assay: Agonist activity at human high sensitive and low sensitive alpha4beta2 nAChR expressed in SH-EP1 cells assessed as 86Rb+ ion efflux by flip-plate technique relative to sazetidine-A; type: functional, cell-based
Method in brief: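 SH-EP1-hα4β2 cells (stably transfected human α4 and β2, low passage 1−26) express mixed high- and low-sensitivity α4β2-nAChRs. Efficacy was measured by 86Rb+ flux on this mixed population. High-sensitivity efficacy was extrapolated by defining a reference agonist as 100% full agonist at the HS receptor.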

[18] = target: Neuronal acetylcholine receptor subunit alpha-7 (Homo sapiens) (UniProt P36544); assay: Displacement of [3H]epibatidine from human alpha7 nAChR expressed in SH-EP1 cells at 10 uM by beta scintillation counting; type: cell-based
Method in brief: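 Membranes from SH-EP1 cells heterologously expressing human α7 nAChRs; test ligand at 10 μM competing with 10 nM [3H]epibatidine; protocol similar to the PDSP one.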

[19] = target: T4, Neuronal acetylcholine receptor; alpha3/beta4; assay: Displacement of [3H] epibatidine from rat alpha3beta4 nAChR expressed in HEK293 cells by liquid scintillation counting; type: cell-based
[20] = target: T2, Neuronal acetylcholine receptor; alpha4/beta2; assay: Displacement of [3H] epibatidine from rat alpha4beta2 nAChR expressed in HEK293 cells by liquid scintillation counting; type: cell-based
[21] = Drug uptake in BALB/cJ mouse brain at 3 mg/kg after 15 mins; type: ADME, organism-based; design: dose 3 mg/kg; conditions: read-out: Drug uptake
[22] = target: T2, Neuronal acetylcholine receptor; alpha4/beta2; assay: Displacement of [3H] epibatidine from rat alpha4beta2* nAChR in rat forebrain by liquid scintillation counting
[23] = Drug uptake in BALB/cJ mouse brain at 1 mg/kg after 15 mins; type: ADME, organism-based; design: dose 1 mg/kg; conditions: read-out: Drug uptake

Sequence of Neuronal acetylcholine receptor; alpha3/beta2 (P04757 whole entry): as the sequence (P04757 whole entry) above
Sequence of Neuronal acetylcholine receptor; alpha3/beta2 (P12390 whole entry): as the sequence (P12390 whole entry) above

COCC[C@@H]1C[C@H]1c1cncc(OC[C@@H]2CCN2)c1
Ki [1]: 20 nM
Efficacy [2]: 75%
Ki [3]: 6.2 nM
Efficacy [4]: 62%
EC50 [5]: 43.1 nM
Activity [6]: inactive
Ki [7]: 405 nM
Ratio Ki [8]: > 16700
IC50 [9]: 50.4 nM
Ki [10]: 96.5 nM
Activity [11]: inactive
Ki [12]: 0.6 nM
Ki [13]: 0.5 nM
Ki [14]: > 10 µM
Activity [15]: inactive
Activity [16]: inactive
Efficacy [17]: 8%

O=C(NC1CC1)OCC[C@H]1C[C@@H]1c1cncc(OC[C@@H]2CCN2)c1
Ki [1]: 16 nM
Efficacy [2]: 82%
Ki [3]: 2.4 nM
Efficacy [4]: 80%
EC50 [5]: 23.3 nM
Activity [6]: inactive
Ki [7]: 720 nM
Ratio Ki [8]: > 100000
IC50 [9]: 19.6 nM
Ki [10]: 234 nM
Activity [11]: inactive
Ki [12]: 0.7 nM
Ki [13]: 0.9 nM
Ki [14]: > 10 µM
Activity [15]: inactive
Activity [16]: inactive
Efficacy [17]: 27%

OCC[C@@H]1C[C@H]1c1cncc(OC[C@@H]2CCN2)c1
Ki [1]: 17 nM
Efficacy [2]: 69%
Ki [3]: 3.7 nM
Efficacy [4]: 65%
EC50 [5]: 34.6 nM
Activity [6]: inactive
Ki [7]: 65 nM
Ratio Ki [8]: 1500
IC50 [9]: 50.9 nM
Ki [10]: 29 nM
Activity [11]: inactive
Ki [12]: 0.7 nM
Ki [13]: 0.5 nM
Ki [14]: 1.04 µM
Activity [15]: inactive
Activity [16]: inactive
Efficacy [17]: 10%

CN(C)C(=O)OCC[C@H]1C[C@@H]1c1cncc(OC[C@@H]2CCN2)c1
Ki [1]: 15 nM
Efficacy [2]: 85%
Ki [3]: 2.1 nM
Efficacy [4]: 71%
EC50 [5]: 18.2 nM
Activity [6]: inactive
Ki [7]: 261 nM
Ratio Ki [8]: > 100000
IC50 [9]: 19.1 nM
Ki [10]: 281 nM
Activity [11]: inactive
Ki [12]: 0.4 nM
Ki [13]: 0.3 nM
Ki [14]: > 10 µM
Activity [15]: inactive
Activity [16]: inactive
Efficacy [17]: 15%

O=C(OCC[C@H]1C[C@@H]1c1cncc(OC[C@@H]2CCN2)c1)N1CCCC1
Ki [1]: 21.5 nM
Efficacy [2]: 84%
Ki [3]: 4 nM
Efficacy [4]: 69%
EC50 [5]: 44.4 nM
%max [18]: 30%
Activity [6]: inactive
Ki [7]: 2330 nM
Ratio Ki [8]: > 100000
IC50 [9]: 48.5 nM
Ki [10]: 162 nM
Activity [11]: inactive
Ki [12]: 0.8 nM
Ki [13]: 1.5 nM
Ki [14]: > 10 µM
Activity [15]: inactive
Activity [16]: inactive
Efficacy [17]: 23%

OCCCCC#Cc1cncc(OC[C@@H]2CCN2)c1
Efficacy [2]: 63%
Ki [19]: 1000 nM
Ki [20]: 0.4 nM
concentration at 0.25 h [21]: 10 ng/g
Efficacy [4]: 100%
Ki [22]: 0.9 nM
EC50 [5]: 5.8 nM
Activity [6]: inactive
Ratio Ki [8]: 24000
IC50 [9]: 4.8 nM
Activity [11]: inactive
concentration at 0.25 h [23]: 3 ng/g
Activity [15]: inactive
Activity [16]: inactive
Efficacy [17]: 55%

CN1CCC[C@H]1c1cccnc1
Activity [6]: inactive
Activity [11]: inactive
Activity [15]: inactive
Activity [16]: inactive

O=C(Nc1ccccc1)OCC[C@H]1C[C@@H]1c1cncc(OC[C@@H]2CCN2)c1
Ki [1]: 24.4 nM
Efficacy [2]: 87%
Ki [3]: 5.9 nM
Efficacy [4]: 78%
EC50 [5]: 48.9 nM
Activity [6]: inactive
Ki [7]: 241 nM
Ratio Ki [8]: 14800
IC50 [9]: 50.2 nM
Ki [10]: 551 nM
Activity [11]: inactive
Ki [12]: 0.6 nM
Ki [13]: 1.2 nM
Ki [14]: 8.85 µM
Activity [15]: inactive
Activity [16]: inactive
Efficacy [17]: 24%
